In ChEMBL document CHEMBL1135742, “Modification of the structure of a metallopeptide: synthesis and biological evaluation of (111)In-labeled DOTA-conjugated rhenium-cyclized alpha-MSH analogues” (J Med Chem, 2002):

species on record: Mus musculus; assay: Uptake Ratio of Tumor/liver (each in % ID/g) in B16/F1 Murine Melanoma-Bearing C57 Mice at 2 h; assay type: functional, organism-based; settings: not given
Method in brief: (§1)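 C57 BL/6 female mice (7–8 weeks) carried B16/F1 tumours from 1×10^6 cells given s.c. in the right flank; tumours were ~500 mg at 9–10 days. Each mouse received […] of HPLC-purified, neutralized 111In-DOTA peptide via the tail vein. Mice were killed at 0.5, 2, 4 or 24 h pi. Tissues were weighed and γ-counted, expressed as % ID/g; ratios were tumor/tissue % ID/g.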

Substance | Uptake ratio
DOTA-ReCCEHdFRWCKPVD-OH | 51.3
DOTA-ReCCEHdFRWCRPV-NH2 | 45.7

species on record: Mus musculus; assay: Uptake of [111In]-labeled compound in kidney at 2 hr pi in the presence of […]; assay type: functional, organism-based; settings: not given
Method in brief: (§2)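 C57 BL/6 female mice, 7–8 weeks old, inoculated s.c. in right flank with 1×10^6 B16/F1 melanoma cells. Used 9–10 days later at tumor weight ~500 mg. […] HPLC-purified 111In-DOTA peptide (neutral pH) given via tail vein, with or without […]. Killed 2 h pi. Tissues weighed and gamma-counted. Uptake expressed as % ID/g.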

Substance | ID/g [%]
DOTA-ReCCEHdFRWCRPV-NH2 | 11.2

species on record: Mus musculus; assay: Uptake Ratio of Tumor/lungs (each in % ID/g) in B16/F1 Murine Melanoma-Bearing C57 Mice at 2 h; assay type: functional, organism-based; settings: not given
Method in brief: (§3)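 Female C57 BL/6 mice, 7–8 weeks old, carried subcutaneous right-flank B16/F1 tumors from 1×10^6 cells and were used 9–10 days later at ~500 mg tumor weight. Each received […] of HPLC-purified, pH-neutralized ¹¹¹In-DOTA peptide by tail vein. Tumor and organs were excised at the stated time, weighed and γ-counted. Each tissue was taken as % ID/g, and tumor/normal-tissue ratios were formed from these values.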

Substance | Uptake ratio
DOTA-ReCCEHdFRWCKPVD-OH | 56.6
DOTA-ReCCEHdFRWCRPV-NH2 | 65.4

species on record: Mus musculus; assay: Uptake of [111In]-labeled compound in heart at 2 hr pi in the presence of […]; assay type: functional, organism-based; settings: not given; method in brief: as §2

Substance | ID/g [%]
DOTA-ReCCEHdFRWCRPV-NH2 | 0.33

species on record: Mus musculus; assay: Radioactivity uptake in the pancreas was expressed as a percentage of the injected radioactive dose per gram of tissue (% ID/g) in B16/F1 Murine Melanoma-Bearing C57 Mice at 4 h; assay type: functional, organism-based; settings: not given; method in brief: as §1

Substance | ID/g [%]
DOTA-ReCCEHdFRWCKPVD-OH | 0.031
DOTA-ReCCEHdFRWCRPV-NH2 | 0.015

species on record: Mus musculus; assay: Radioactivity uptake in the tumor was expressed as a percentage of the injected radioactive dose per gram of tissue (% ID/g) in B16/F1 Murine Melanoma-Bearing C57 Mice at 0.5 h; assay type: functional, organism-based; settings: not given; method in brief: as §1

Substance | ID/g [%]
DOTA-ReCCEHdFRWCKPVD-OH | 8.96
DOTA-ReCCEHdFRWCRPV-NH2 | 16.6

species on record: Mus musculus; assay: Radioactivity uptake in the spleen was expressed as a percentage of the injected radioactive dose per gram of tissue (% ID/g) in B16/F1 Murine Melanoma-Bearing C57 Mice at 2 h; assay type: functional, organism-based; settings: not given; method in brief: as §1

Substance | ID/g [%]
DOTA-ReCCEHdFRWCKPVD-OH | 0.23
DOTA-ReCCEHdFRWCRPV-NH2 | 0.27

species on record: Mus musculus; assay: Radioactivity uptake in the tumor was expressed as a percentage of the injected radioactive dose per gram of tissue (% ID/g) in B16/F1 Murine Melanoma-Bearing C57 Mice at 4 h; assay type: functional, organism-based; settings: not given; method in brief: as §1

Substance | ID/g [%]
DOTA-ReCCEHdFRWCKPVD-OH | 7.32
DOTA-ReCCEHdFRWCRPV-NH2 | 17.4

species on record: Mus musculus; assay: Radioactivity uptake in the kidneys was expressed as a percentage of the injected radioactive dose per gram of tissue (% ID/g) in B16/F1 Murine Melanoma-Bearing C57 Mice at 24 h; assay type: functional, organism-based; settings: Kidney; method in brief: as §1

Substance | ID/g [%]
DOTA-ReCCEHdFRWCKPVD-OH | 6.28
DOTA-ReCCEHdFRWCRPV-NH2 | 5.64

species on record: Mus musculus; assay: Radioactivity uptake in the liver was expressed as a percentage of the injected radioactive dose per gram of tissue (% ID/g) in B16/F1 Murine Melanoma-Bearing C57 Mice at 2 h; assay type: functional, organism-based; settings: not given; method in brief: as §1

Substance | ID/g [%]
DOTA-ReCCEHdFRWCKPVD-OH | 0.16
DOTA-ReCCEHdFRWCRPV-NH2 | 0.38

species on record: Mus musculus; assay: Uptake Ratio of Tumor/lungs (each in % ID/g) in B16/F1 Murine Melanoma-Bearing C57 Mice at 0.5 h; assay type: functional, organism-based; settings: not given; method in brief: as §3

Substance | Uptake ratio
DOTA-ReCCEHdFRWCKPVD-OH | 7.8
DOTA-ReCCEHdFRWCRPV-NH2 | 11.1

species on record: Mus musculus; assay: Uptake of [111In]-labeled compound in blood at 2 hr pi in the absence of […]; assay type: functional, organism-based; settings: not given; method in brief: as §2

Substance | ID/g [%]
DOTA-ReCCEHdFRWCRPV-NH2 | 0.21

species on record: Mus musculus; assay: Radioactivity uptake in the lungs was expressed as a percentage of the injected radioactive dose per gram of tissue (% ID/g) in B16/F1 Murine Melanoma-Bearing C57 Mice at 4 h; assay type: functional, organism-based; settings: Lung; method in brief: as §1

Substance | ID/g [%]
DOTA-ReCCEHdFRWCKPVD-OH | 0.097
DOTA-ReCCEHdFRWCRPV-NH2 | 0.13

species on record: Mus musculus; assay: Radioactivity uptake in the spleen was expressed as a percentage of the injected radioactive dose per gram of tissue (% ID/g) in B16/F1 Murine Melanoma-Bearing C57 Mice at 24 h; assay type: functional, organism-based; settings: not given; method in brief: as §1

Substance | ID/g [%]
DOTA-ReCCEHdFRWCKPVD-OH | 0.043
DOTA-ReCCEHdFRWCRPV-NH2 | 0.32

species on record: Mus musculus; assay: Radioactivity uptake in the blood was expressed as a percentage of the injected radioactive dose per gram of tissue (% ID/g) in B16/F1 Murine Melanoma-Bearing C57 Mice at 24 h; assay type: functional, organism-based; settings: not given; method in brief: as §1

Substance | ID/g [%]
DOTA-ReCCEHdFRWCKPVD-OH | 0.018
DOTA-ReCCEHdFRWCRPV-NH2 | 0.06

species on record: Mus musculus; assay: Uptake of [111In]-labeled compound in tumor at 2 hr pi in the presence of 10 mg NDP; assay type: functional, organism-based; settings: not given; method in brief: as §2

Substance | ID/g [%]
DOTA-ReCCEHdFRWCRPV-NH2 | 1.95

species on record: Mus musculus; assay: Radioactivity uptake in the tumor was expressed as a percentage of the injected radioactive dose per gram of tissue (% ID/g) in B16/F1 Murine Melanoma-Bearing C57 Mice at 24 h; assay type: functional, organism-based; settings: not given; method in brief: as §1

Substance | ID/g [%]
DOTA-ReCCEHdFRWCKPVD-OH | 2.48
DOTA-ReCCEHdFRWCRPV-NH2 | 8.19

species on record: Mus musculus; assay: Radioactivity uptake in the muscle was expressed as a percentage of the injected radioactive dose per gram of tissue (% ID/g) in B16/F1 Murine Melanoma-Bearing C57 Mice at 0.5 h; assay type: functional, organism-based; settings: not given; method in brief: as §1

Substance | ID/g [%]
DOTA-ReCCEHdFRWCKPVD-OH | 0.25
DOTA-ReCCEHdFRWCRPV-NH2 | 0.39

species on record: Mus musculus; assay: Uptake of [111In]-labeled compound in liver at 2 hr pi in the presence of […]; assay type: functional, organism-based; settings: not given; method in brief: as §2

Substance | ID/g [%]
DOTA-ReCCEHdFRWCRPV-NH2 | 1.61

species on record: Mus musculus; assay: Uptake Ratio of Tumor/muscle (each in % ID/g) in B16/F1 Murine Melanoma-Bearing C57 Mice at 2 h; assay type: functional, organism-based; settings: Muscle tissue; method in brief: as §3

Substance | Uptake ratio
DOTA-ReCCEHdFRWCKPVD-OH | 102
DOTA-ReCCEHdFRWCRPV-NH2 | 2100

species on record: Mus musculus; assay: Radioactivity uptake in the tumor was expressed as a percentage of the injected radioactive dose per gram of tissue (% ID/g) in B16/F1 Murine Melanoma-Bearing C57 Mice at 2 h; assay type: functional, organism-based; settings: not given; method in brief: as §1

Substance | ID/g [%]
DOTA-ReCCEHdFRWCKPVD-OH | 8.29
DOTA-ReCCEHdFRWCRPV-NH2 | 17.3

species on record: Mus musculus; assay: Uptake of [111In]-labeled compound in pancreas at 2 hr pi in the presence of 10 mg NDP; assay type: functional, organism-based; settings: not given; method in brief: as §2

Substance | ID/g [%]
DOTA-ReCCEHdFRWCRPV-NH2 | 0.11

species on record: Mus musculus; assay: Uptake of [111In]-labeled compound in muscle at 2 h pi in the presence of […]; assay type: functional, organism-based; settings: Muscle tissue; method in brief: as §2

Substance | ID/g [%]
DOTA-ReCCEHdFRWCRPV-NH2 | 0.18

species on record: Mus musculus; assay: Radioactivity uptake in the spleen was expressed as a percentage of the injected radioactive dose per gram of tissue (% ID/g) in B16/F1 Murine Melanoma-Bearing C57 Mice at 4 h; assay type: functional, organism-based; settings: not given; method in brief: as §1

Substance | ID/g [%]
DOTA-ReCCEHdFRWCKPVD-OH | 0.16
DOTA-ReCCEHdFRWCRPV-NH2 | 0.27

species on record: Mus musculus; assay: Uptake of [111In]-labeled compound in kidney at 2 hr pi in the absence of […]; assay type: functional, organism-based; settings: not given; method in brief: as §2

Substance | ID/g [%]
DOTA-ReCCEHdFRWCRPV-NH2 | 8.72

species on record: Mus musculus; assay: Uptake of [111In]-labeled compound in muscle at 2 hr pi in the absence of […]; assay type: functional, organism-based; settings: Muscle tissue; method in brief: as §2

Substance | ID/g [%]
DOTA-ReCCEHdFRWCRPV-NH2 | 0.03

species on record: Mus musculus; assay: Radioactivity uptake in the heart was expressed as a percentage of the injected radioactive dose per gram of tissue (% ID/g) in B16/F1 Murine Melanoma-Bearing C57 Mice at 2 h; assay type: functional, organism-based; settings: not given; method in brief: as §1

Substance | ID/g [%]
DOTA-ReCCEHdFRWCKPVD-OH | 0.07
DOTA-ReCCEHdFRWCRPV-NH2 | 0.07

species on record: Mus musculus; assay: Radioactivity uptake in the pancreas was expressed as a percentage of the injected radioactive dose per gram of tissue (% ID/g) in B16/F1 Murine Melanoma-Bearing C57 Mice at 24 h; assay type: functional, organism-based; settings: not given; method in brief: as §1

Substance | ID/g [%]
DOTA-ReCCEHdFRWCKPVD-OH | 0.017
DOTA-ReCCEHdFRWCRPV-NH2 | 0.081

species on record: Mus musculus; assay: Uptake of [111In]-labeled compound in lung at 2 hr pi in the presence of […]; assay type: functional, organism-based; settings: not given; method in brief: as §2

Substance | ID/g [%]
DOTA-ReCCEHdFRWCRPV-NH2 | 0.44

species on record: Mus musculus; assay: Radioactivity uptake in the kidneys was expressed as a percentage of the injected radioactive dose per gram of tissue (% ID/g) in B16/F1 Murine Melanoma-Bearing C57 Mice at 2 h; assay type: functional, organism-based; settings: Kidney; method in brief: as §1

Substance | ID/g [%]
DOTA-ReCCEHdFRWCKPVD-OH | 8.07
DOTA-ReCCEHdFRWCRPV-NH2 | 8.72

species on record: Mus musculus; assay: Radioactivity uptake in the blood was expressed as a percentage of the injected radioactive dose per gram of tissue (% ID/g) in B16/F1 Murine Melanoma-Bearing C57 Mice at 4 h; assay type: functional, organism-based; settings: not given; method in brief: as §1

Substance | ID/g [%]
DOTA-ReCCEHdFRWCKPVD-OH | 0.051
DOTA-ReCCEHdFRWCRPV-NH2 | 0.085

species on record: Mus musculus; assay: Radioactivity uptake in the kidneys was expressed as a percentage of the injected radioactive dose per gram of tissue (% ID/g) in B16/F1 Murine Melanoma-Bearing C57 Mice at 4 h; assay type: functional, organism-based; settings: Kidney; method in brief: as §1

Substance | ID/g [%]
DOTA-ReCCEHdFRWCKPVD-OH | 8.13
DOTA-ReCCEHdFRWCRPV-NH2 | 7.37

species on record: Mus musculus; assay: Uptake of [111In]-labeled compound in liver at 2 h pi in the absence of […]; assay type: functional, organism-based; settings: not given; method in brief: as §2

Substance | ID/g [%]
DOTA-ReCCEHdFRWCRPV-NH2 | 0.38
